This data set concerns MS2 coat protein. In words: apparent Kd, MS2 coat protein; higher = weaker binding; RNA-MaP array; FMN 200 µM where present. The method in brief:
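Stalled E. coli RNA polymerase transcribed the designs on Illumina sequencing-chip clusters. SNAP-549-labelled MS2 coat protein was titrated from 0.7 or 1.5 nM, doubling to 3 µM, without and then with constant ligand, in 100 mM Tris-HCl pH 7.5, 80 mM KCl, 4 mM MgCl2, BSA, DTT, yeast tRNA and Tween-20. Per-cluster binding curves were fitted to green signal normalised to red-channel RNA signal and control-cluster median Fmax. The apparent Kd is the median of the filtered fits.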

[1] abbreviates: designed as: OFF switch for flavin mononucleotide, no ligand.
Where [2] appears, read: ligand present: flavin mononucleotide, designed as: OFF switch for flavin mononucleotide.
Setting [3] is: designed as: ON switch for flavin mononucleotide, no ligand.
[4] abbreviates: ligand present: flavin mononucleotide, designed as: ON switch for flavin mononucleotide.

For orientation: apparent Kd means the concentration giving half-maximal binding under the conditions of the assay. As for “AAGAACUUAGGAUAUACAUGAGGAUCACCCAUGUAGCUUCACUUGGGCCUGAGCCCGUGUAGAAGGAAGAAAAU”, the “apparent Kd” value is 87.9 nM under setting [1] and 59 nM under setting [2].
As to “GCCGGGUAGGCAGGAUAUCCUCGCGCAAACACAUGAGGAUCACCCAUGUACACAAAACGUGAUAUGGAGAAGGGCCGACCCGCA”, the “apparent Kd” value under setting [3] was 26.6 nM and the “apparent Kd” value under setting [4] is 5.28 nM.
The corresponding values for “UCAGGAGUCACAGGAUAUCCGGCAUAGCAUACAGGAGAAGGGUGAUCACGAGCACAUGAGGAUCACCCAUGUGACAUUUGUGGA” are 96.3 nM and 83.3 nM.
As for “AGUGCGUAUGUGAGGAUAUGCUGGUCCUUGGCUCGGCAGAAGGCACAUGAGGAUCACCCAUGUGGUGUCGUACG”, the “apparent Kd” value by setting is: under setting [1], 62.2 nM; under setting [2], 412 nM.
For the sequence “AUGCUAGUGUGAGGAUAUCAACAUGAGGAUCACCCAUGUUGGAAGUACACGACAUGCGGUACACCUGAGAAGGUACAUUAGCAU”, the “apparent Kd” value by setting is: under setting [1], 19.6 nM; under setting [2], 25.4 nM.
For “GUUUCCAGAGGAUAUGCGAGGGUGUACCUCUAACAGCUCAAACAUGAGGAUCACCCAUGUAGAAGGCUGAUCAU”, the “apparent Kd” value by setting is: under setting [1], 19.8 nM; under setting [2], 18.2 nM.
In the case of “GCAUGUGUGUAAGGAUAUGCAUCACUGAGAAAUUUAGUGAGGAAGAUCACAUGAGGAUCACCCAUGUAGAAGGUACACACGUGC”, the “apparent Kd” value worked out at 8.01 nM under setting [1] and 56.9 nM under setting [2].
The corresponding values for “AUACUAAAUGAAGGAUAUCUAAGCAUAAACCUGAGAGAAGGUCAUUUUUACAUGAGGAUCACCCAUGUUGUGAUUAAUGGGUAA” are 201 nM and 366 nM.
For “AUAAUUUUAUAUUUCUUUUUAUUCAGAAGGCAUAACAUGAGGAUCACCCAUGUAAAUUAAUGUUAUGAGGAUAUGAUUUGGUUA” the same measures were 24.2 nM and 105 nM.
In the case of “UGGUACUAGGGAGGAUAUGGGAAGAUACAUGAGGAUCACCCAUGUUUAAGAACGCCGAGAGGCAACUAGAAGGCCCUAGUACCU”, the “apparent Kd” value was found to be 340 nM under setting [3] and 14.8 nM under setting [4].
In the case of “GGGUACAUCAGAGGAUAUCAUGUAAAUACAUGAGGAUCACCCAUGUCGAUGGAGACAUCGGAGAUUGAGAAGGCCGAUGUACCG”, the “apparent Kd” value reads like this: under setting [3], 292 nM; under setting [4], 13.4 nM.
In the case of “AGUAACAUACUCAACAUGAGGAUCACCCAUGUACUCUCAUGUAAGGAUAUACAAUCGUAUUGAUAGUAGAAGGUACCAAUUAAG”, the “apparent Kd” value by setting is: under setting [3], 845 nM; under setting [4], 685 nM.
In the case of “CUGCUGGAGCUUUGCUUUAGUCGUACAUGAGGAUCACCCAUGUAGGAUAUGGUAGGCUAUGCUUACUAGAAGGAUAGAGUGGUC”, the “apparent Kd” value under setting [1] worked out at 62.3 nM and the “apparent Kd” value under setting [2] was 32.2 nM.
The corresponding values for “GGCUCUGCUCGAGGAUAUAGCUGCAUGUAGUGUCCUGAGGCACAUGAGGAUCACCCAUGUGUAGGCUAGAAGGCGACAGAGGCG” are 188 nM and 276 nM.
For “GGAACUUAGGGAGGAUAUAGGCGACAUGAGGAUCACCCAUGUACGGAGGGCUCUUCCCGUGUUCACUAGAAGGCCCAUGUUACC” the same measures were 19.4 nM and 75 nM.
For “UAGUAGAUCCGAGGAUAUACAAUCCGGAAACGGUACAUGAGGAUCACCCAUGUAGAAGGCGGAUCUACAGGUACUAAAGUACCU” the same measures were 5.12 nM and 7.93 nM.
With “GAUAUAGUUGAGAAGGGAAGGGCACAGUCCUCUCUAAAACUACAUGAGGAUCACCCAUGUGGCUUUCAGGAUAUCAGCGCUAAA”, the “apparent Kd” value under setting [1] was found to be 22.5 nM and the “apparent Kd” value under setting [2] was found to be 109 nM.
“GAUGAGAGAGGAUAUACAUGAGGAUCACCCAUGUAAUUUUCGGACAUGGAAGCUGGAUGUAGAAGGCUCGCAUG”: the “apparent Kd” value is 20 nM under setting [1] and 46.2 nM under setting [2].
Take “UAAUUAAGUGUGAGGAUAUGCUGGUCCUUGGAUCAGCAGAAGGCACAUGAGGAUCACCCAUGUAAUUUAUAUAU”: the “apparent Kd” value is, setting by setting: under setting [1], 98.2 nM; under setting [2], 485 nM.
As for “CAAAGUUGGUAAGGAUAUCCCACAUUAUUCUGACCCGUGCAAGCUACAUGAGGAUCACCCAUGUGGGAGAAGGUGCGUUAAAGC”, the “apparent Kd” value by setting is: under setting [1], 372 nM; under setting [2], 219 nM.
The corresponding values for “CAUUAGCGAGGAUAUACAUGAGGAUCACCCAUGUGAUCCUAAGGCUGAUCAAGCCUAUGUAGAAGGCGCAAAUC” are 593 nM and 83.6 nM.
Turning to “AAAAGAAUAAAAGGAUAUAGGAAAGGAAGUGUACUAGAAGGUUUGUUAACAUGAGGAUCACCCAUGUGCUCAGACACAGGGUGC”, the “apparent Kd” value under setting [1] was determined as 124 nM and the “apparent Kd” value under setting [2] worked out at 167 nM.
“UGAACUAUGUAGAAGGCCCACAUUAAUAUGUAGGGAGGAUAUACAUGAGGAUCACCCAUGUGAAGAGCAAGAGGAUUUAACAGA”: the “apparent Kd” value came out at 23.9 nM under setting [1] and 106 nM under setting [2].
For “AAGUCACAUGAGGAUCACCCAUGUCGUAAACGAUGAGGAUAUAGGAAAAAAAAAAAAAAACUAGAAGGUAUAACAA”, the “apparent Kd” value was found to be 69.3 nM under setting [3] and 69.1 nM under setting [4].
As to “AAACCGCUAGGAUAUACGAAAUAAAACUCUGUACUUGAGGUACAUGAGGAUCACCCAUGUAGAAGGAGCUCGGA”, the “apparent Kd” value came to 119 nM under setting [1] and 229 nM under setting [2].
In the case of “GUACUCAUGUAAGGAUAUGCAGCCGAAACGGCUGCAGAAGGUACUAUAAUACAUGAGGAUCACCCAUGUCAAAAUAAAAUAGUU”, the “apparent Kd” value reads like this: under setting [3], 116 nM; under setting [4], 35.4 nM.
As for “GUCCUACAUGAGGAUCACCCAUGUGAGGAUAUGGUUUCGCUGGCCGUAGCCAGUGGAACCAGAAGGCGCGUGAU”, the “apparent Kd” value under setting [1] was found to be 65.3 nM and the “apparent Kd” value under setting [2] came out at 73.4 nM.
Take “CAAGUACCAGAGGAUAUGGCGGUGCACUCCGUGCCAGAAGGUUGGACAUGAGGAUCACCCAUGUGCGAUUAGCU”: the “apparent Kd” value under setting [1] came out at 26 nM and the “apparent Kd” value under setting [2] is 27.1 nM.
In the case of “UUAGAACAUGAGGAUCACCCAUGUGAGGAUAUGCAAUACUAAUAUUAAGAUAAUUAUAGCAGAAGGCACGUAGU”, the “apparent Kd” value is, setting by setting: under setting [1], 34.3 nM; under setting [2], 47.7 nM.
Turning to “GCUUGUGAAGGAUAUACUGGCGGCAUGCGCUCGGCGCGCGCACAUGAGGAUCACCCAUGUAGAAGGUCAAACGU”, the “apparent Kd” value came to 20.2 nM under setting [1] and 20.2 nM under setting [2].
For the sequence “AUUGGUUAAGGAUAUCCCUUAGCAGACAUGAGGAUCACCCAUGUCGUCAUGAGGCCAGGCGGAGAAGGUGACUAAU”, the “apparent Kd” value under setting [1] is 55.4 nM and the “apparent Kd” value under setting [2] is 35.8 nM.
For “AGCUUCGAAGGAUAUCCAGGUCCAGACAUGAGGAUCACCCAUGUGGUGAAGACGUUACCCGGAGAAGGUUGUGAGU”, the “apparent Kd” value was 70.5 nM under setting [1] and 61.7 nM under setting [2].
As to “UGAACCAUGACAUGAGAUGACAUGAGGAUCACCCAUGUGUACAAGGAUAUGUUGGUCGACGAUCGGCAGAAGGUGUAAUGGGAU”, the “apparent Kd” value by setting is: under setting [1], 58.9 nM; under setting [2], 196 nM.
On to “AAGAACGCAGGAUAUAUUAAGGGACAAAGAAGGAAGAAUAAACAUGAGGAUCACCCAUGUAGAAGGGCGAAGAA”, for which the “apparent Kd” value under setting [1] amounted to 60.5 nM and the “apparent Kd” value under setting [2] was determined as 58 nM.
With “AAAAGUACAGGAUAUACAUGAGGAUCACCCAUGUAGAAAGGAAGUGUAAAAAAAAAGUGUAGAAGGGUGCAUGA”, the “apparent Kd” value reads like this: under setting [1], 33.1 nM; under setting [2], 27.9 nM.
The corresponding values for “GCCAGGAUGUAAGGAUAUGCUGAGGAUAACUCAGCAGAAGGUACAUGAGGAUCACCCAUGUAAACCUAUAAUAAAUAACCUGGC” are 11 nM and 15.4 nM.
Turning to “AUUGUUUUCAUAGGAUAUUGACAUUUAUUUAUUCAAGAAGGAUGAUUACAUGAGGAUCACCCAUGUUAUUAUGGAUUAACUAGU”, the “apparent Kd” value is, setting by setting: under setting [1], 23.7 nM; under setting [2], 43.2 nM.
“UCCCUAAGGCGGGCCGACCAUACAUGAGGAUCACCCAUGUCGAGAAGGUGCUCACGGGUGGGUGGCAAGGAUAUCGGGUCGGAU”: the “apparent Kd” value reads like this: under setting [3], 78.8 nM; under setting [4], 40.5 nM.
With “CUAUUUAGUGCCUCAUUUACAUGAGGAUCACCCAUGUUAACUUAGGAUAUAUUUAUAUUGUUAGAGUAGAAGGAAGUACAUUUU”, the “apparent Kd” value runs as follows: under setting [1], 237 nM; under setting [2], 208 nM.
Turning to “CAGACCGGCGCAGGAUAUGUCGACAUGAGGAUCACCCAUGUAAGCCUCGUCUGGUCCGGUGUGUGACAGAAGGGUGUCGGCCAA”, the “apparent Kd” value is, setting by setting: under setting [1], 13.1 nM; under setting [2], 38.1 nM.
For “AUUUAAUUUAGCGAGAUCACAUGAGGAUCACCCAUGUAUAUAUAGGAUAUCAGCUCGAAUAGAGCUGAGAAGGAUAUAUACCGC” the same measures were 90.3 nM and 157 nM.
The corresponding values for “CUAUGGGCAGGAUAUGCAUAUCGGGAGUGGUCGCAAGCGUUACAUGAGGAUCACCCAUGUAGAAGGGCCGCGUC” are 18.9 nM and 20.4 nM.
Turning to “AGUACAUCAGGAUAUACAUGGAAGAUCAUUAUGACCCAUCUACAUGAGGAUCACCCAUGUAGAAGGGAUGUACA”, the “apparent Kd” value is 24.6 nM under setting [1] and 16.9 nM under setting [2].
For the sequence “UGGUACAUGGGAGGAUAUGGGAUGAUAACAUGAGGAUCACCCAUGUUAAAGAUGCCGAGAGGCAACUAGAAGGCCCAUGUACCU”, the “apparent Kd” value by setting is: under setting [3], 281 nM; under setting [4], 62.4 nM.
For the sequence “AUCAGCUCGUCAGGAUAUACGUCACUGCGUCAGCAGUUUGGUAAGAUCACAUGAGGAUCACCCAUGUAGAAGGGACGAGCUGAU”, the “apparent Kd” value is, setting by setting: under setting [1], 15.2 nM; under setting [2], 249 nM.
Turning to “AAAUCGAGUGUAGGAUAUGCACAGUUUGACCGUGCAGAAGGACACAUGAGGAUCACCCAUGUUAGCUCAUGGGCGGUGACUUAG”, the “apparent Kd” value is 92.2 nM under setting [1] and 82.2 nM under setting [2].
With “AUAAAACAUGAGGAUCACCCAUGUAGACAUAUGGGAGGAUAUACUAGAUCGAAAGAUCUAGUAGAAGGCCUUUAUG”, the “apparent Kd” value was determined as 44.2 nM under setting [3] and 20.8 nM under setting [4].
As for “AUAUGAAAGAUAGGAUAUACUGAGGUUGAAUGGGUAGAAGGAUCGAUAGUGGAGAAUACAUGAGGAUCACCCAUGUUGUGGAUU”, the “apparent Kd” value is, setting by setting: under setting [3], 828 nM; under setting [4], 353 nM.

The values above are taken from the EternaBench riboswitch data.
